{"source": "ChEMBL document CHEMBL4033702", "about": "“Challenges in the development of an M4 PAM preclinical candidate: The discovery, SAR, and in vivo characterization of a series of 3-aminoazetidine-derived amides” (Bioorg Med Chem Lett, 2017)", "key": {"[1]": {"test_system": "Rattus norvegicus", "assay": "Reversal of amphetamine-induced hyperlocomotion in Sprague-Dawley rat at 0.03 mg/kg, po pretreated 30 mins post habituation in the chamber followed by amphetamine injection after 30 mins measured after 60 mins", "type": "functional", "method_in_brief": "(§1)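 Male Sprague-Dawley rats, n = 6–24 per dose group, were habituated in the chamber for 30 min. The compound or vehicle (10% tween-80 in water, v/v) was then given orally. Amphetamine 0.75 mg/kg was injected subcutaneously 30 min later. Total ambulations over t = 60–120 min gave % reversal of AHL, reported as mean ± SEM.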"}, "[2]": {"test_system": "Rattus norvegicus", "assay": "Volume of distribution at steady state in iv or po dosed Sprague-Dawley rat", "type": "ADME, organism-based", "settings": "in vivo; call rule not given here", "method_in_brief": "(§2)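 IV and PO pharmacokinetics in male Sprague-Dawley rats, n = 1–3. The oral dose was a 2–3 mg/kg solution. Plasma clearance, Vss and oral bioavailability were determined.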"}, "[3]": {"test_system": "Brain", "assay": "Drug level in Sprague-Dawley rat brain at 0.1 mg/kg, po", "type": "ADME, organism-based", "settings": "in vivo, read-out: Drug uptake"}, "[4]": {"test_system": "Brain", "assay": "Drug level in Sprague-Dawley rat brain at 1 mg/kg, po", "type": "ADME, organism-based", "settings": "in vivo, read-out: Drug uptake"}, "[5]": {"test_system": "Rattus norvegicus", "assay": "Reversal of amphetamine-induced hyperlocomotion in Sprague-Dawley rat assessed as plasma concentration required for the effect at 3 mg/kg, po pretreated 30 mins post habituation in the chamber followed by amphetamine injection after 30 mins measured at 1.5 hrs post dose", "type": "functional, organism-based", "method_in_brief": "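Rat AHL study: oral dosing 30 min after chamber habituation, then amphetamine 0.75 mg/kg s.c. 30 min later. Terminal plasma concentrations in the study animals were measured 1.5 hr after compound administration. From these, an in vivo plasma EC50 was derived, both total and unbound.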"}, "[6]": {"test_system": "Rattus norvegicus", "assay": "Reversal of amphetamine-induced hyperlocomotion in Sprague-Dawley rat at 0.3 mg/kg, po pretreated 30 mins post habituation in the chamber followed by amphetamine injection after 30 mins measured after 60 mins", "type": "functional", "method_in_brief": "as §1"}, "[7]": {"target": "T1, Cytochrome P450 1A2 (Homo sapiens, UniProt P05177)", "T1 sequence (P05177 whole entry)": "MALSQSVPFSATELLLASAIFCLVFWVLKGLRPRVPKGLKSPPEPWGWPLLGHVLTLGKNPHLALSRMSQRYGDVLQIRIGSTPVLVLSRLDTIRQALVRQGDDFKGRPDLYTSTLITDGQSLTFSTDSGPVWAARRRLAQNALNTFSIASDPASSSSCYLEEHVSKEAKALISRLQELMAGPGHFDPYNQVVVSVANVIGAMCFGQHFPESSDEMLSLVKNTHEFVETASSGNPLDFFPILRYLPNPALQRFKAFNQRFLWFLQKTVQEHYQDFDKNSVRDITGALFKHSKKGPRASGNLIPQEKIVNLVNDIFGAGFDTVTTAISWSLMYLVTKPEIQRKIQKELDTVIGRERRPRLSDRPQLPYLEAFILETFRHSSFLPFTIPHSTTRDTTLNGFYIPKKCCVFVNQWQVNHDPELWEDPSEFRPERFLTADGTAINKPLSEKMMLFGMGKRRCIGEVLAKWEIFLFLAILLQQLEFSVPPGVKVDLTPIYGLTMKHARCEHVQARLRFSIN", "assay": "Time-dependent inhibition of CYP1A2 (unknown origin)", "type": "ADME"}, "[8]": {"target": "T2, Cytochrome P450 3A4 (Homo sapiens, UniProt P08684)", "T2 sequence (P08684 whole entry)": "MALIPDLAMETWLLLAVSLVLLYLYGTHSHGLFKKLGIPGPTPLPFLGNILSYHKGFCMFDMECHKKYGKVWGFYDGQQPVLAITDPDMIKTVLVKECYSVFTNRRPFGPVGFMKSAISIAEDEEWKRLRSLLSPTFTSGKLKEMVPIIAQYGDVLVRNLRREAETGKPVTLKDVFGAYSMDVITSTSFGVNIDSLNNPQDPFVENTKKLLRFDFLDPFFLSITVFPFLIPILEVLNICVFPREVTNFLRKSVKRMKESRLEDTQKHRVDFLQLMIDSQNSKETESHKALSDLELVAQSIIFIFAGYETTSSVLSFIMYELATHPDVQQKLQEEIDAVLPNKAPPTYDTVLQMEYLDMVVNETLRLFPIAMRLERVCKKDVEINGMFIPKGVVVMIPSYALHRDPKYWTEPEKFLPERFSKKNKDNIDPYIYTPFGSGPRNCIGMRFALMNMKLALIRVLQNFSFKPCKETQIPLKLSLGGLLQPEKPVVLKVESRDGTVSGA", "assay": "Time-dependent inhibition of CYP3A4 (unknown origin)", "type": "ADME"}, "[9]": {"target": "T3, Cytochrome P450 2C19 (Homo sapiens, UniProt P33261)", "T3 sequence (P33261 whole entry)": "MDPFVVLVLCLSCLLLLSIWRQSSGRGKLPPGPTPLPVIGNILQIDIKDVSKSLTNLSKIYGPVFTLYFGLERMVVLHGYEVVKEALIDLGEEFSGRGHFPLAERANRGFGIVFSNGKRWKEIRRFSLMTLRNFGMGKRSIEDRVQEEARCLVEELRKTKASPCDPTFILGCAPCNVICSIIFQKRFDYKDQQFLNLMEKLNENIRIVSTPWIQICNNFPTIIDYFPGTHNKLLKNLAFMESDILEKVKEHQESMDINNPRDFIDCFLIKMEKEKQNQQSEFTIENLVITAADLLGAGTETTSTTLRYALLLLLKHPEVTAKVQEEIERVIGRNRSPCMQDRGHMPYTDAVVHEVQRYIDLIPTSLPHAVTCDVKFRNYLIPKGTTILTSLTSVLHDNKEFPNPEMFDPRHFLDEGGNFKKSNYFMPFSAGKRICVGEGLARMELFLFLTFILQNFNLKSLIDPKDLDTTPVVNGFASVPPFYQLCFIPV", "assay": "Inhibition of CYP2C19 (unknown origin)", "type": "ADME"}, "[10]": {"test_system": "Brain", "assay": "Drug level in Sprague-Dawley rat brain at 0.03 mg/kg, po", "type": "ADME, organism-based", "settings": "in vivo, read-out: Drug uptake"}, "[11]": {"assay": "Kinetic solubility of the compound in FaSSIF at pH 6.5 measured after 1 hr", "type": "physicochemical", "settings": "read-out: Kinetic_solubility"}, "[12]": {"target": "T3, Cytochrome P450 2C19", "assay": "Time-dependent inhibition of CYP2C19 (unknown origin)", "type": "ADME"}, "[13]": {"test_system": "Canis familiaris", "assay": "Oral bioavailability in Mongrel dog at 2 to 3 mg/kg", "type": "ADME, organism-based, Canis lupus familiaris", "settings": "in vivo", "method_in_brief": "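IV and PO pharmacokinetics in female mongrel dogs, n = 1–2. The oral dose was a 2–3 mg/kg solution. Vss and oral bioavailability were determined.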"}, "[14]": {"assay": "Oral bioavailability in Mongrel dog at 2 mg/kg administered as suspension", "type": "ADME, organism-based, Canis lupus familiaris", "settings": "in vivo", "method_in_brief": "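Female mongrel dogs were dosed orally with a 2 mg/kg suspension in a low-excipient vehicle, and oral bioavailability was determined.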"}, "[15]": {"test_system": "Rattus norvegicus", "assay": "Reversal of amphetamine-induced hyperlocomotion in po dosed Sprague-Dawley rat pretreated 30 mins post habituation in the chamber followed by amphetamine injection after 30 mins measured after 60 mins", "type": "functional", "settings": "read-out: MED", "method_in_brief": "as §1"}, "[16]": {"test_system": "Rattus norvegicus", "assay": "Reversal of amphetamine-induced hyperlocomotion in Sprague-Dawley rat at 1 mg/kg, po pretreated 30 mins post habituation in the chamber followed by amphetamine injection after 30 mins measured after 60 mins", "type": "functional", "method_in_brief": "as §1"}, "[17]": {"target": "Cytochrome P450 2C9 (Homo sapiens, UniProt P11712)", "sequence (P11712 whole entry)": "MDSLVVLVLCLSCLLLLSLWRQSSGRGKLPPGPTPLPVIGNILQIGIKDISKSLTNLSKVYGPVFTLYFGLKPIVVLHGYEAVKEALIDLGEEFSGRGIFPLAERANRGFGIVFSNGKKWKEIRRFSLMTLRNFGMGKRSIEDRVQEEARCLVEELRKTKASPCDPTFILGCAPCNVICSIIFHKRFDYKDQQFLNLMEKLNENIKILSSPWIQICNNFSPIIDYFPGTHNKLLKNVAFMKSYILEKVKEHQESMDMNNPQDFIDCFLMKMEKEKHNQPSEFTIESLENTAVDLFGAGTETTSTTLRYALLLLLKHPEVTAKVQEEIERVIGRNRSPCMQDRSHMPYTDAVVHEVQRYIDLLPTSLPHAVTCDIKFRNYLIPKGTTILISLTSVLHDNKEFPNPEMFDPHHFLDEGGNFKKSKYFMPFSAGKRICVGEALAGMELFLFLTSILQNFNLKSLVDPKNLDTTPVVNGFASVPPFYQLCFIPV", "assay": "Inhibition of CYP2C9 (unknown origin)", "type": "ADME"}, "[18]": {"test_system": "Salmonella typhimurium", "assay": "Mutagenicity in Salmonella typhimurium by Ames test", "type": "toxicity", "settings": "salmonella enterica subsp. enterica serovar typhimurium"}, "[19]": {"test_system": "Rattus norvegicus", "assay": "Reversal of amphetamine-induced hyperlocomotion in Sprague-Dawley rat at 3 mg/kg, po pretreated 30 mins post habituation in the chamber followed by amphetamine injection after 30 mins measured after 60 mins", "type": "functional", "method_in_brief": "as §1"}, "[20]": {"target": "Cytochrome P450 2D6 (Homo sapiens, UniProt P10635)", "sequence (P10635 whole entry)": "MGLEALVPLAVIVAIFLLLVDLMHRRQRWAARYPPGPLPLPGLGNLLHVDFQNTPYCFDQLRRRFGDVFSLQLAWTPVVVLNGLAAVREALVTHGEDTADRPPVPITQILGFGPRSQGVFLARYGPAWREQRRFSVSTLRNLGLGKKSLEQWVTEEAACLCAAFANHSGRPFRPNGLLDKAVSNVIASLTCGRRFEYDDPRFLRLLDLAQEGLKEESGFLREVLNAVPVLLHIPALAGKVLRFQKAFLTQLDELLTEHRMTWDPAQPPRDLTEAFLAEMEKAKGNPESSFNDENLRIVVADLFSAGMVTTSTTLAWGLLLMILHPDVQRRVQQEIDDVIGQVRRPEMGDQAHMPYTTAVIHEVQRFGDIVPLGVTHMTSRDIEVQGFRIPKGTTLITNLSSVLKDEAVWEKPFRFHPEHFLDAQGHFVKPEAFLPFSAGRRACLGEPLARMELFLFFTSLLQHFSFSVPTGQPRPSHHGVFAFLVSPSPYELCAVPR", "assay": "Time-dependent inhibition of CYP2D6 (unknown origin)", "type": "ADME"}, "[21]": {"test_system": "Brain", "assay": "Drug level in Sprague-Dawley rat brain at 10 mg/kg, po", "type": "ADME, organism-based", "settings": "in vivo, read-out: Drug uptake"}, "[22]": {"test_system": "Brain", "assay": "Drug level in Sprague-Dawley rat brain at 3 mg/kg, po", "type": "ADME, organism-based", "settings": "in vivo, read-out: Drug uptake"}, "[23]": {"target": "T4, Muscarinic acetylcholine receptor M4 (Rattus norvegicus) (UniProt P08485)", "T4 sequence (whole entry)": "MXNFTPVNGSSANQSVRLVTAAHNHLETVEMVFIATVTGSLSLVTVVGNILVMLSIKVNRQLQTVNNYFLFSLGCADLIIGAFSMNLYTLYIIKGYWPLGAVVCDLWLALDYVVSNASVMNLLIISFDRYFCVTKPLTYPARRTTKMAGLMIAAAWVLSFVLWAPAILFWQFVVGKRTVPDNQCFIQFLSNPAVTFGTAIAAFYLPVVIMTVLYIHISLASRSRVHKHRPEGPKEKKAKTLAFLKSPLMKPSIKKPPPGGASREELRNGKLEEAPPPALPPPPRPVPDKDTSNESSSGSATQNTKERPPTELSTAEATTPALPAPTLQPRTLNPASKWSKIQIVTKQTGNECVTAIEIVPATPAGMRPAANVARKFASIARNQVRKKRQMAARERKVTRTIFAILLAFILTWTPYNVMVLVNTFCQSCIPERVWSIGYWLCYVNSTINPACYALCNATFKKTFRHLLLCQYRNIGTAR", "assay": "Activity at rat M4 receptor assessed as acetylcholine-induced calcium mobilization", "type": "functional", "method_in_brief": "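Ca2+ mobilization read-out. Acetylcholine concentration-response curves were run in the presence of the PAM to measure the fold-shift. An operational model was fitted to derive the PAM's affinity (KB) and cooperativity (αβ).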"}, "[24]": {"assay": "Clearance in iv or po dosed Sprague-Dawley rat", "type": "ADME, organism-based", "settings": "in vivo", "method_in_brief": "as §2"}, "[25]": {"target": "T2, Cytochrome P450 3A4", "assay": "Inhibition of CYP3A4 (unknown origin)", "type": "ADME"}, "[26]": {"test_system": "Rattus norvegicus", "assay": "Oral bioavailability in Sprague-Dawley rat at 2 to 3 mg/kg", "type": "ADME, organism-based", "settings": "in vivo", "method_in_brief": "as §2"}}}
{"molecule": "Cc1nnc2sc(C(=O)NC3CN(c4cccc(F)c4F)C3)c(N)c2c1C", "values": [{"measurement": "Activity", "setting": "[1]", "value": 18, "unit": "%"}, {"measurement": "Vdss", "setting": "[2]", "value": 0.67, "unit": "L/kg"}, {"measurement": "concentration", "setting": "[3]", "value": 9.9, "unit": "nM"}, {"measurement": "concentration", "setting": "[4]", "value": 140, "unit": "nM"}, {"measurement": "fEC50", "setting": "[5]", "value": 0.66, "unit": "nM"}, {"measurement": "EC50", "setting": "[5]; Rattus norvegicus, Sprague-Dawley", "value": 0.074, "unit": "µM"}, {"measurement": "Activity", "setting": "[6]", "value": 43, "unit": "%"}, {"measurement": "TDI", "setting": "[7]", "value": "Not Active"}, {"measurement": "TDI", "setting": "[8]", "value": "Not Active"}, {"measurement": "IC50", "setting": "[9]", "value": 6.3, "unit": "µM"}, {"measurement": "concentration", "setting": "[10]", "value": 4.6, "unit": "nM"}, {"measurement": "solubility kinetic at 1 h", "setting": "[11]", "value": 15, "unit": "µg/mL"}, {"measurement": "TDI", "setting": "[12]", "value": "Not Active"}, {"measurement": "F", "setting": "[13]", "value": 20, "unit": "%"}, {"measurement": "bioavailability", "setting": "[14]", "value": 11, "unit": "%"}, {"measurement": "minimal effective dose", "setting": "[15]", "value": 0.3, "unit": "mg/kg"}, {"measurement": "Activity", "setting": "[16]", "value": 64, "unit": "%"}, {"measurement": "IC50", "setting": "[17]", "value": 3.8, "unit": "µM"}, {"measurement": "Activity", "setting": "[18]", "value": "Non-Toxic"}, {"measurement": "Activity", "setting": "[19]", "value": 74, "unit": "%"}, {"measurement": "TDI", "setting": "[20]", "value": "Not Active"}, {"measurement": "concentration", "setting": "[21]", "value": 820, "unit": "nM"}, {"measurement": "concentration", "setting": "[22]", "value": 510, "unit": "nM"}, {"measurement": "Kb", "setting": "[23]", "value": 0.12, "unit": "µM"}, {"measurement": "clearance", "setting": "[24]", "value": 16, "unit": "mL/min/kg"}, {"measurement": "IC50", "setting": "[25]", "value": 11, "unit": "µM"}, {"measurement": "F", "setting": "[26]", "value": 38, "unit": "%"}]}
